Measurements: ChEMBL document CHEMBL4811254, “Beyond Basicity: Discovery of Nonbasic DENV-2 Protease Inhibitors with Potent Activity in Cell Culture” (J Med Chem, 2021)
Calls of active or inactive are those of the source.

Tests used:
[1] = target: Genome polyprotein (dengue virus type 2) (UniProt P29990); assay: Inhibition of DENV2 NS2B-NS3 protease expressed in Escherichia coli BL21 lambda(DE3) using FRET substrate preincubated with enzyme for 15 mins in presence of detergent CHAPS followed by substrate addition for 15 mins by fluorescence based analysis; conditions: time 30.0 min
[2] = target: Prothrombin (Homo sapiens) (UniProt P00734); assay: Inhibition of thrombin in human plasma using Boc-Val-Pro-Arg-AMC as substrate at 25 uM preincubated with enzyme for 15 mins followed by substrate addition and measured for 15 mins by fluorimetric assay; assay type: cell-free; conditions: time 30.0 min
[3] = target: Trypsin (Homo sapiens) (UniProt P07477+P07478+P35030); assay: Inhibition of trypsin (unknown origin) using Boc-Val-Pro-Arg-AMC as substrate at 50 uM preincubated with enzyme for 15 mins followed by substrate addition and measured for 15 mins by fluorimetric assay; assay type: protein assay; conditions: time 30.0 min
[4] = Cytotoxicity against human HeLa cells assessed as reduction in cell viability incubated for 24 hrs by CellTiter-Blue assay; assay type: cell-based
Outline: (§1)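 Viability by CellTiter-Blue in HeLa or Huh-7 cells exposed to compound dilutions. Plates run in parallel with the reporter assay (HeLa) or the virus titer assay (Huh-7).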

[5] = target: Genome polyprotein (dengue virus type 2, UniProt P29990); assay: Inhibition of NS2B-NS3 protease in DENV2proHeLa system assessed as inhibition of luciferase signal incubated for 24 hrs by luciferase reporter gene assay; assay type: cell-based, HeLa
Outline: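 HeLa cells stably carrying the reporter system, 2 × 10⁴ per well, given inhibitor at seeding and held 24 h at 37 °C. Cells lysed 15 min at room temperature. Luciferase read for 5 s after injecting coelenterazine (2.75 μM in PBS). Triplicate wells per concentration; percent inhibition taken against untreated cells. EC50/EC90 from 4-parameter dose-response fit, background from cell-free wells subtracted.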

[6] = target: Genome polyprotein (dengue virus type 2) (UniProt P29990); assay: Inhibition of NS2B-NS3 protease in DENV2proHeLa system assessed as inhibition of luciferase signal at 12.5 uM incubated for 24 hrs by luciferase reporter gene assay; assay type: cell-based; conditions: HeLa
Outline: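 Stable DENV2proHeLa cells seeded at 2 × 10⁴/well and dosed immediately, then incubated 24 h at 37 °C. Cells lysed 15 min at room temperature. Luciferase read with coelenterazine (2.75 μM in PBS) injection, luminescence 5 s. Triplicates; percent inhibition calculated relative to untreated control; background from cell-free wells.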

[7] = target: Genome polyprotein (West Nile virus) (UniProt P06935); assay: Inhibition of WNV NS2B-NS3 protease expressed in Escherichia coli BL21 lambda(DE3) using FRET substrate preincubated with enzyme for 15 mins in presence of detergent CHAPS followed by substrate addition for 15 mins by fluorescence based analysis; conditions: time 30.0 min
Sequence of Genome polyprotein (West Nile virus) (P06935 whole entry): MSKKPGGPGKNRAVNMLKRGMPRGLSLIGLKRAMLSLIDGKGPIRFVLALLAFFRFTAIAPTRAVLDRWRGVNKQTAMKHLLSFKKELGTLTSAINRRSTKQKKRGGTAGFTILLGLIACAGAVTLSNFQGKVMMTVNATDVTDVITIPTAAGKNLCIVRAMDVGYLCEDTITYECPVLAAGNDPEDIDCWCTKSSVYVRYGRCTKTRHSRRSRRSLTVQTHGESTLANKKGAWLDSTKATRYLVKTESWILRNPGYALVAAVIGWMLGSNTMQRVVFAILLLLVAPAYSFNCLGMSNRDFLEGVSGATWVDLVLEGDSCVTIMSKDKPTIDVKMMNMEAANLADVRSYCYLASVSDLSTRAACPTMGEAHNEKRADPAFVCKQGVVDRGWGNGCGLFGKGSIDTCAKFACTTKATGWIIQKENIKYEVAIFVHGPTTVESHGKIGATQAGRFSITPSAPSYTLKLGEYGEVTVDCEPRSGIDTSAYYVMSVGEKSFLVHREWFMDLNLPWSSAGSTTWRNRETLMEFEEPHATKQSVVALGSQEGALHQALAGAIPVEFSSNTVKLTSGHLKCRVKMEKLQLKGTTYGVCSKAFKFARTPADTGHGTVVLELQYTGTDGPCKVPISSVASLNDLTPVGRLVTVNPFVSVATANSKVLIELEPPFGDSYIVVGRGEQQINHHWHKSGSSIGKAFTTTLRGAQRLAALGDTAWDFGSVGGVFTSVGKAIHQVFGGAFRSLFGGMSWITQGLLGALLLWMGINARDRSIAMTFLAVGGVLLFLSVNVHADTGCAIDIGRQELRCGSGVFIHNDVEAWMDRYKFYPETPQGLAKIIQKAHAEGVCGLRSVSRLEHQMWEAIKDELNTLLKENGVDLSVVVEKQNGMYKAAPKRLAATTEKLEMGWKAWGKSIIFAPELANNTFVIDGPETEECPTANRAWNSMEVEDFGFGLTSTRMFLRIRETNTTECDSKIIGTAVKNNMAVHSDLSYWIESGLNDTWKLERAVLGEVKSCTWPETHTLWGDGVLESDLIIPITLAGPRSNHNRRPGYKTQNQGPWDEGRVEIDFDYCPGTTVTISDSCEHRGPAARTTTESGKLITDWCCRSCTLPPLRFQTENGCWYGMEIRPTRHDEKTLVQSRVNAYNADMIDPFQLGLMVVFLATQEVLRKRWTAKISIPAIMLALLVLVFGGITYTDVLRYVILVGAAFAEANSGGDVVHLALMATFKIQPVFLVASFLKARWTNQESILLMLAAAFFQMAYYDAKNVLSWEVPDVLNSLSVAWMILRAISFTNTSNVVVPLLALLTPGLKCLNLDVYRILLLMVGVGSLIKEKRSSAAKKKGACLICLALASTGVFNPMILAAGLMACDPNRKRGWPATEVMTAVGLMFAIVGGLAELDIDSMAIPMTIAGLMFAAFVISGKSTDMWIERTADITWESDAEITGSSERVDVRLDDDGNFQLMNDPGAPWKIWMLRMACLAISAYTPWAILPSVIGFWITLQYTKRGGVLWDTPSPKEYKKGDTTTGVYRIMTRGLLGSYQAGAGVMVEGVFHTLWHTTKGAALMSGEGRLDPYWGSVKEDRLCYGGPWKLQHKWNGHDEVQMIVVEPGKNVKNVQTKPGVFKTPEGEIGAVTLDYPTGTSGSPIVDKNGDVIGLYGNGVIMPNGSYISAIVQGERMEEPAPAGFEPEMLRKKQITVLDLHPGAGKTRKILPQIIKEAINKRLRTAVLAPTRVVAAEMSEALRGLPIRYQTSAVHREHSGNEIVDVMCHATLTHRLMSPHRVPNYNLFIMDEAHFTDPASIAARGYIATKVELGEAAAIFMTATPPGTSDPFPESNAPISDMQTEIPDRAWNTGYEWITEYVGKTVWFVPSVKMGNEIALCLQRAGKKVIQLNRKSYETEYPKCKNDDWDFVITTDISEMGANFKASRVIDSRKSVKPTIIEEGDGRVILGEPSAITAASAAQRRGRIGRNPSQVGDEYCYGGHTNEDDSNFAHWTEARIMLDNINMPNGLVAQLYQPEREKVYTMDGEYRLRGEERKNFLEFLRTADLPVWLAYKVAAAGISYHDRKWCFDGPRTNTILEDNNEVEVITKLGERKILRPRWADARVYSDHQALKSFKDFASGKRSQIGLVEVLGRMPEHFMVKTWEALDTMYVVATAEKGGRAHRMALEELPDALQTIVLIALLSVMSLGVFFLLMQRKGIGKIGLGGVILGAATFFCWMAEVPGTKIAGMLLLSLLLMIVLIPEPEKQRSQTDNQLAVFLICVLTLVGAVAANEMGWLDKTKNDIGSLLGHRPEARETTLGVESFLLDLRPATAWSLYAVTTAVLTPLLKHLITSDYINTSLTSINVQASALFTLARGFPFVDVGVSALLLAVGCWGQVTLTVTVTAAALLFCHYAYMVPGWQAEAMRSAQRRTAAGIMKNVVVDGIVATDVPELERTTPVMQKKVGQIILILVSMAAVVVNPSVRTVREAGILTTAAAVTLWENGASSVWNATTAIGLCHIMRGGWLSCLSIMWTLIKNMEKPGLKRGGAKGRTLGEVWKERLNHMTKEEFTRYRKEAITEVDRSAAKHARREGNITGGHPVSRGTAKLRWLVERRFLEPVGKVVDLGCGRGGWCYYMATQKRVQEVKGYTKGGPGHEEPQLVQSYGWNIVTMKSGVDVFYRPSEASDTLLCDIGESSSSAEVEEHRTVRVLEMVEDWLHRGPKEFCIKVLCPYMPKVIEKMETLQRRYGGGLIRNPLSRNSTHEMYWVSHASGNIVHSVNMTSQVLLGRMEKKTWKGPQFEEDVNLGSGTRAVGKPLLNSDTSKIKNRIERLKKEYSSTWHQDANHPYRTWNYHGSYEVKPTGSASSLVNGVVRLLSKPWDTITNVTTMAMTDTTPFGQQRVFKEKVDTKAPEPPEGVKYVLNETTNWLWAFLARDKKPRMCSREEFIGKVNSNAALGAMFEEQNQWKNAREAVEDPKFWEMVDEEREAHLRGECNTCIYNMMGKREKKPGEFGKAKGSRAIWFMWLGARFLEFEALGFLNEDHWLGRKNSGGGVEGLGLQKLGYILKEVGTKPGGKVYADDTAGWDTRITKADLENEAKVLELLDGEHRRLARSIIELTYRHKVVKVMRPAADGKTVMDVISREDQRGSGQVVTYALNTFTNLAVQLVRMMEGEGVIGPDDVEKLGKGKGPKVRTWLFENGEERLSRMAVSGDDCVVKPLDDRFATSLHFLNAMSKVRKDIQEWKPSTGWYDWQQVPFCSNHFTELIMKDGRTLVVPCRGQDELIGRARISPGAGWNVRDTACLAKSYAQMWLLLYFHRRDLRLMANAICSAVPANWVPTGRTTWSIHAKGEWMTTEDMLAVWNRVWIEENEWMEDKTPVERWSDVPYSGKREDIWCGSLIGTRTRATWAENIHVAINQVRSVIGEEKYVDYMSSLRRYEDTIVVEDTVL

[8] = Passive membrane permeability of the compound in phosphate buffered saline at 200 uM incubated for 5 hrs by PAMPA assay based HPLC analysis; assay type: ADME; conditions: PAMPA, read-out: permeability
Outline: (§2)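 Precoated trilayer PAMPA, 5 h incubation. Acceptor and donor concentrations measured after 5 h. Permeability and mass retention calculated by a literature method.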

[9] = Passive membrane permeability of the compound in phosphate buffered saline assessed as concentration of the compound in donor plate at 200 uM incubated for 5 hrs by PAMPA assay based HPLC analysis; assay type: ADME; outline: as §2
[10] = Passive membrane permeability of the compound in phosphate buffered saline assessed as mass retention of the compound at 200 uM incubated for 5 hrs by PAMPA assay based HPLC analysis; assay type: ADME; outline: as §2
[11] = Passive membrane permeability of the compound in phosphate buffered saline assessed as concentration of the compound in acceptor plate at 200 uM incubated for 5 hrs by PAMPA assay based HPLC analysis; assay type: ADME; outline: as §2
[12] = system: dengue virus type 2; assay: (§3) Antiviral activity against DENV2 infected in human Huh7 cells assessed as reduction in virus titer in cell supernatant by measuring inhibition of plaque formation using VeroE6 cells at 12.5 uM preincubated with viral infected Huh7 cells for 48 hrs and measured following infection of VeroE6 cells with supernatants for 7 days by plaque assay based crystal violet staining analysis; assay type: functional; conditions: Huh-7, 216 h, time 9 day
Outline: (§4)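 Huh-7 cells seeded at 1 × 10⁴/well and incubated overnight. Infected with DENV-2 at MOI 1 for 2 h, then medium changed and compound added. […] Pooled supernatants titred by plaque assay on VeroE6 cells: 10⁻¹ to 10⁻⁶ dilutions, 1 h infection, 7 days, formaldehyde fix, crystal violet.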

[13] = system: Huh-7; assay: Cytotoxicity against human Huh-7 cells assessed as reduction in cell viability at 12.5 uM incubated for 48 hrs by CellTiter-Blue assay; assay type: cell-based; conditions: huh-7, 48 h; outline: as §1
[14] = Stability of the compound assessed as bovine pancreas trypsin-mediated parent compound depletion at 0.1 mg/ml incubated for 120 mins by HPLC analysis; assay type: ADME, Bos taurus; conditions: cattle, isolated protein, 2 h
Outline: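 Compound incubated with α-chymotrypsin or bovine trypsin in buffer for 120 min at 37 °C; parent compound depletion monitored.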

[15] = system: dengue virus type 2; assay: as §3, with “cells” for “cells at 12.5 uM”; assay type: functional, organism-based, Huh-7; conditions: for EC50: Huh-7; for EC90: Huh-7, 216 h, time 9 day; outline: as §4

Row | Structure (SMILES) | inhibition [1] | inhibition [2] | inhibition [3] | CC50 at 24 h [4] [µM] | EC50 [5] [µM] | inhibition [6] [%] | inhibition [7] | Papp at 5 h, 200 µM [8] [×10⁻⁶ cm/s] | Activity [9] [µM] | Activity [10] [%] | Activity [11] [µM] | inhibition at 12.5 µM [12] [%] | Activity [13] [%] | Stabilty [14] | EC50 [15] [µM] | EC90 [15] [µM]
1 | NC(=O)c1cccc(NC(=O)[C@@H](NC(=O)c2ccc(-c3cncnc3)cc2)c2ccc(OCc3ccccc3)cc2)c1 | Active | inactive | inactive | > 50 | 8.1 | 59 | Active | – | – | – | – | – | – | – | – | –
2 | NC(=O)c1cccc(NC(=O)[C@@H](NC(=O)c2ccc(Oc3cccc4c3C(=O)CC4)cc2)c2ccc(OCc3ccccc3)cc2)c1 | – | inactive | inactive | > 100 | 3.9 | 57 | Active | – | – | – | – | – | – | – | – | –
3 | CCCCCCCS(=O)(=O)N[C@H](C(=O)NCc1ccc(C(N)=O)cc1)c1ccc(OCc2ccccc2)cc1 | – | inactive | inactive | > 25 | 11 | 47 | Active | – | – | – | – | – | – | – | – | –
4 | Cn1c(=O)c2c(ncn2C)n(C)c1=O [CAFFEINE] | – | – | – | – | – | – | – | 7.3 | 173 | 2.4 | 33 | – | – | – | – | –
5 | N=C(N)NCCC[C@H](NC(=O)c1ccccc1)C(=O)NC(CCCCN)C(=O)NC(C(N)=O)c1ccc(OCc2ccccc2)cc1 (stereo partly specified) | Active | – | – | – | – | – | Active | – | – | – | – | 50 | < 20 | Unstable | – | –
6 | NC(=O)c1cccc(NC(=O)[C@@H](NC(=O)c2ccc(Oc3ccc4c(c3)OCO4)cc2)c2ccc(OCc3ccccc3)cc2)c1 | Active | inactive | inactive | > 100 | 1.5 | 78 | – | 0.8 | 180 | 8.7 | 3.7 | 98 | < 20 | – | 2.2 | 6.8
7 | N#Cc1ccc(Oc2ccc(C(=O)N[C@H](C(=O)Nc3cccc(C(N)=O)c3)c3ccc(OCc4ccccc4)cc3)cc2)cc1 | Active | inactive | inactive | > 100 | 1 | 79 | Active | 1 | 177 | 9.9 | 4.5 | 88 | < 20 | – | 0.66 | 8
8 | NC(=O)c1cccc(NC(=O)[C@@H](NC(=O)c2ccc(Oc3ccc4c(c3)OCCO4)cc2)c2ccc(OCc3ccccc3)cc2)c1 | Active | inactive | inactive | > 100 | 3.8 | 61 | Active | – | – | – | – | – | – | – | – | –
9 | CCCCCC(=O)N[C@H](C(=O)NCc1ccc(C(N)=O)cc1)c1ccc(OCc2c(Cl)cccc2Cl)cc1 | Active | inactive | inactive | > 50 | 8.3 | 71 | Active | – | – | – | – | – | – | – | – | –
10 | COc1ccccc1Oc1ccc(C(=O)N[C@H](C(=O)Nc2cccc(C(N)=O)c2)c2ccc(OCc3ccccc3)cc2)cc1 | Active | inactive | inactive | > 100 | 2.2 | 77 | Active | – | – | – | – | – | – | – | – | –
11 | NC(=O)c1ccc(CNC(=O)[C@@H](NC(=O)c2ccc(OCc3ccccc3)cc2)c2ccc(OCc3ccccc3)cc2)cc1 | Active | inactive | inactive | > 25 | 4 | 64 | Active | – | – | – | – | – | – | – | – | –
12 | O=C1NC(=O)C(c2ccccc2)(c2ccccc2)N1 [PHENYTOIN] | – | – | – | – | – | – | – | 5.7 | 166 | 8.7 | 25 | – | – | – | – | –
13 | CCCCCC(=O)N[C@H](C(=O)Nc1cccc(C(N)=O)c1)c1ccc(OCc2c(Cl)cccc2Cl)cc1 | Active | inactive | inactive | > 50 | 2.4 | 65 | – | – | – | – | – | – | – | – | – | –
14 | CCCCCCCC(=O)N[C@H](C(=O)NCc1ccc(C(N)=O)cc1)c1ccc(OCc2ccccc2)cc1 | – | inactive | inactive | > 50 | – | 56 | Active | – | – | – | – | – | – | – | – | –
15 | CCCCCC(=O)N[C@H](C(=O)NNc1ccc(C(N)=O)cc1)c1ccc(OCc2ccccc2)cc1 | Active | inactive | inactive | > 25 | 8.7 | 60 | – | – | – | – | – | – | – | – | – | –
16 | CCCCCC(=O)N[C@H](C(=O)NCc1ccc(C(N)=O)cc1)c1ccc(OCc2cccc(OC)c2)cc1 | Active | inactive | inactive | > 100 | 7.3 | 61 | – | – | – | – | – | – | – | – | – | –
17 | NC(=O)c1cccc(NC(=O)[C@@H](NC(=O)c2ccc3c(c2)OCCO3)c2ccc(OCc3ccccc3)cc2)c1 | Active | inactive | inactive | > 100 | 5.4 | 69 | – | – | – | – | – | – | – | – | – | –
18 | CCCCCC(=O)N[C@H](C(=O)N1CCC(C(=O)Nc2ccccc2)CC1)c1ccc(OCc2ccccc2)cc1 | Active | inactive | inactive | > 50 | 20 | 35 | – | – | – | – | – | – | – | – | – | –
19 | NC(=O)N1c2ccccc2C=Cc2ccccc21 [CARBAMAZEPINE] | – | – | – | – | – | – | – | 8.9 | 187 | -7.6 | 42 | – | – | – | – | –
20 | NC(=O)c1ccc(CNC(=O)[C@@H](NC(=O)c2ccc(Oc3ccccc3)cc2)c2ccc(OCc3ccccc3)cc2)cc1 | Active | inactive | inactive | 18 | 1 | 82 | – | 0.61 | 180 | 8.9 | 3 | 90 | 61.4 | – | – | –
21 | CCCCCCC(=O)N[C@H](C(=O)NCc1ccc(C(N)=O)cc1)c1ccc(OCc2ccccc2)cc1 | Active | inactive | inactive | > 50 | 7.9 | 52 | – | – | – | – | – | – | – | – | – | –
